Source: ChEMBL document CHEMBL4118021, “Studies of TAK1-centered polypharmacology with novel covalent TAK1 inhibitors” (Bioorg Med Chem, 2017)
Each block holds one compound with its values, some of them ahead of it. Active and inactive are the calls of the source. The calls are words filed in the database; no cut-off is given here.

Tests used:
[1] = molecular target: Ribosomal protein S6 kinase alpha-3 (Homo sapiens) (UniProt P51812); assay: Inhibition of RSK2 domain2 in human SKCO1 cells at 1 uM after 4 hrs using biotin labeled DLKPSNILYVDESGNPESIR probe by mass-spectrometric analysis relative to control; type: cell-based
[2] = molecular target: Protein kinase C iota (Homo sapiens) (UniProt P41743); assay: Inhibition of PKCi in human SKCO1 cells at 1 uM after 4 hrs using biotin labeled DLKLDNVLLDSEGHIK probe by mass-spectrometric analysis relative to control
[3] = molecular target: Mitogen-activated protein kinase kinase kinase 21 (Homo sapiens) (UniProt Q5TCX8); assay: Inhibition of MLK4 in human SKCO1 cells at 1 uM after 4 hrs using biotin labeled DLKSSNILLLEK probe by mass-spectrometric analysis relative to control; type: cell-based
[4] = test system: NCI-H23; assay: Antiproliferative activity against human NCI-H23 cells harboring KRAS G12C mutant at; type: functional, cell-based
[5] = molecular target: Serine/threonine-protein kinase RIO3 (Homo sapiens) (UniProt O14730); assay: Inhibition of full length human RIOK3 (1 to 519 residues) expressed in bacterial expression system assessed as enzyme activity at 1 uM by KINOMEScan assay relative to control; parameters: scale not given: the % may be the effect or the level left
How it was run: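 In vitro ATP-site competition binding assay (KinomeScan) across a panel of 456 kinases. Compound was tested at 1 and 10 μM. The read-out is the binding inhibition score relative to control.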

[6] = molecular target: Lysophosphatidylcholine acyltransferase 1 (Homo sapiens) (UniProt Q8NF37); assay: Binding affinity to LPCAT1 in human NCI-H358 cells at 1 uM by mass spectrometry based pull down assay; type: cell-based
[7] = molecular target: Tropomyosin alpha-3 chain (Homo sapiens) (UniProt P06753); assay: Binding affinity to TPM3 in human NCI-H358 cells at 1 uM by mass spectrometry based pull down assay; type: cell-based
[8] = molecular target: Nucleolin (Homo sapiens) (UniProt P19338); assay: Binding affinity to NCL in human NCI-H358 cells at 1 uM by mass spectrometry based pull down assay; type: cell-based
[9] = molecular target: Peroxiredoxin-4 (Homo sapiens) (UniProt Q13162); assay: Binding affinity to PRDX4 in human NCI-H23 cells at 1 uM by mass spectrometry based pull down assay; type: cell-based
[10] = molecular target: Cancer-related nucleoside-triphosphatase (Homo sapiens) (UniProt Q9BSD7); assay: Binding affinity to NTPCR in human NCI-H23 cells at 1 uM by mass spectrometry based pull down assay; type: cell-based
[11] = molecular target: Acidic leucine-rich nuclear phosphoprotein 32 family member A (Homo sapiens) (UniProt P39687); assay: Binding affinity to ANP32A in human NCI-H23 cells at 1 uM by mass spectrometry based pull down assay; type: cell-based
[12] = molecular target: Pyruvate dehydrogenase E1 component subunit beta, mitochondrial (Homo sapiens) (UniProt P11177); assay: Binding affinity to PDHB in human NCI-H358 cells at 1 uM by mass spectrometry based pull down assay; type: cell-based
[13] = molecular target: Tyrosine-protein phosphatase non-receptor type 1 (Homo sapiens) (UniProt P18031); assay: Binding affinity to PTPN1 in human NCI-H23 cells at 1 uM by mass spectrometry based pull down assay; type: cell-based
[14] = molecular target: Glutamate--cysteine ligase catalytic subunit (Homo sapiens) (UniProt P48506); assay: Binding affinity to GCLC in human NCI-H23 cells at 1 uM by mass spectrometry based pull down assay; type: cell-based
[15] = molecular target: TGF-beta-activated kinase 1 and MAP3K7-binding protein 1 (Homo sapiens) (UniProt Q15750); assay: Binding affinity to TAB1 in human NCI-H358 cells at 1 uM by mass spectrometry based pull down assay; type: cell-based
[16] = molecular target: Bridging integrator 3 (Homo sapiens) (UniProt Q9NQY0); assay: Binding affinity to BIN3 in human NCI-H23 cells at 1 uM by mass spectrometry based pull down assay; type: cell-based
[17] = molecular target: Elongation factor 1-gamma (Homo sapiens) (UniProt P26641); assay: Binding affinity to EEF1G in human NCI-H358 cells at 1 uM by mass spectrometry based pull down assay; type: cell-based
[18] = molecular target: Thioredoxin-related transmembrane protein 1 (Homo sapiens) (UniProt Q9H3N1); assay: Binding affinity to TMX1 in human NCI-H358 cells at 1 uM by mass spectrometry based pull down assay; type: cell-based
[19] = molecular target: Importin-5 (Homo sapiens) (UniProt O00410); assay: Binding affinity to IPO5 in human NCI-H358 cells at 1 uM by mass spectrometry based pull down assay; type: cell-based
[20] = molecular target: T1, Serine/threonine-protein kinase D2 (Homo sapiens) (UniProt Q9BZL6); assay: Binding affinity to PRKD2 in human NCI-H23 cells at 1 uM by mass spectrometry based pull down assay; type: cell-based
T1 sequence (whole entry): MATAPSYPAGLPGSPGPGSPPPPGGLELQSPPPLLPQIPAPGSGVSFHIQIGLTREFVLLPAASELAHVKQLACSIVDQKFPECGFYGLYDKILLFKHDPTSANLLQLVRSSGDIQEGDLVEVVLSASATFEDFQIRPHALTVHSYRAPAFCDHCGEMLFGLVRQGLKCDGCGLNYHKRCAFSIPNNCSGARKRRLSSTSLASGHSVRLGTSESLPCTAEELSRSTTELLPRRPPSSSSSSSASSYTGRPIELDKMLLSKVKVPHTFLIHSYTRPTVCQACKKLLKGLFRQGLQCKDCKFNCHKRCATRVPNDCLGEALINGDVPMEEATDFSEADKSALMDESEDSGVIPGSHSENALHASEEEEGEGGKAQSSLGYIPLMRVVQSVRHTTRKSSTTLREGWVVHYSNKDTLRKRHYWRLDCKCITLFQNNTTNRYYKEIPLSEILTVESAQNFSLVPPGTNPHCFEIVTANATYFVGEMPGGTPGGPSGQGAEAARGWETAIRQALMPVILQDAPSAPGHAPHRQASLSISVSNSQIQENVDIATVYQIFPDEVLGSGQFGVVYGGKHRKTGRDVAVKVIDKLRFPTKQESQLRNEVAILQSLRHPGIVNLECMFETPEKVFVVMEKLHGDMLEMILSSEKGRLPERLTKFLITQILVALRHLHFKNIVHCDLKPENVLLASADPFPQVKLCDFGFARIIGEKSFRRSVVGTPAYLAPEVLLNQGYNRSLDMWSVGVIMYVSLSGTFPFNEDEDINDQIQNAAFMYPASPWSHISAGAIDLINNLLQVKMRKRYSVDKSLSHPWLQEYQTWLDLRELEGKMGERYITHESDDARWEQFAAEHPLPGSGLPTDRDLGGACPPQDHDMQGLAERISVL

[21] = molecular target: Importin subunit beta-1 (Homo sapiens) (UniProt Q14974); assay: Binding affinity to KPNB1 in human NCI-H358 cells at 1 uM by mass spectrometry based pull down assay; type: cell-based
[22] = molecular target: Actin-related protein 2 (Homo sapiens) (UniProt P61160); assay: Binding affinity to ACTR2 in human NCI-H23 cells at 1 uM by mass spectrometry based pull down assay; type: cell-based
How it was run: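 NCI-H23 or NCI-H358 cells were grown and lysed. Lysates were incubated overnight at 4 °C with 1 μM biotinylated covalent probe or DMSO, then pulled down on streptavidin beads. Proteins were run on polyacrylamide gels and stained with Coomassie. Bands were excised, digested and identified by mass spectrometry.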

Sequence of Tropomyosin alpha-3 chain (Homo sapiens) (P06753 whole entry): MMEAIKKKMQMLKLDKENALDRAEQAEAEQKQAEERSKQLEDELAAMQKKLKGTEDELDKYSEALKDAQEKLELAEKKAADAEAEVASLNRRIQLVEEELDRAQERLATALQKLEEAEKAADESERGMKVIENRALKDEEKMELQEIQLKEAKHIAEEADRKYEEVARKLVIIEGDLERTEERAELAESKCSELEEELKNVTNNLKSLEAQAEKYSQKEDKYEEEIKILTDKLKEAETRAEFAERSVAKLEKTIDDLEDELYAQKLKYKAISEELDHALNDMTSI
Sequence of Cancer-related nucleoside-triphosphatase (Homo sapiens) (Q9BSD7 whole entry): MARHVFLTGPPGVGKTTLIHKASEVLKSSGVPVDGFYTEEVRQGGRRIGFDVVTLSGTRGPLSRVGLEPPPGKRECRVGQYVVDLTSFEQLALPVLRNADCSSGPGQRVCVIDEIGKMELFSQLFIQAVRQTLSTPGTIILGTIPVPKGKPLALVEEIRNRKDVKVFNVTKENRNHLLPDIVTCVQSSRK
Sequence of Thioredoxin-related transmembrane protein 1 (Homo sapiens) (Q9H3N1 whole entry): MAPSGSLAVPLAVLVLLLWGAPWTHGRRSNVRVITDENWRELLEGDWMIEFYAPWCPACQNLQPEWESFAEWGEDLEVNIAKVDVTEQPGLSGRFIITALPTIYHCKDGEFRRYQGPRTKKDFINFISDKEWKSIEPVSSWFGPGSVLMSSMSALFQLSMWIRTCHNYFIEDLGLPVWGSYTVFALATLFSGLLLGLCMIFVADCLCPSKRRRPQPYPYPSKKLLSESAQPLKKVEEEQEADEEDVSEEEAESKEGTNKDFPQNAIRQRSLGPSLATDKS
Sequence of Glutamate--cysteine ligase catalytic subunit (Homo sapiens) (P48506 whole entry): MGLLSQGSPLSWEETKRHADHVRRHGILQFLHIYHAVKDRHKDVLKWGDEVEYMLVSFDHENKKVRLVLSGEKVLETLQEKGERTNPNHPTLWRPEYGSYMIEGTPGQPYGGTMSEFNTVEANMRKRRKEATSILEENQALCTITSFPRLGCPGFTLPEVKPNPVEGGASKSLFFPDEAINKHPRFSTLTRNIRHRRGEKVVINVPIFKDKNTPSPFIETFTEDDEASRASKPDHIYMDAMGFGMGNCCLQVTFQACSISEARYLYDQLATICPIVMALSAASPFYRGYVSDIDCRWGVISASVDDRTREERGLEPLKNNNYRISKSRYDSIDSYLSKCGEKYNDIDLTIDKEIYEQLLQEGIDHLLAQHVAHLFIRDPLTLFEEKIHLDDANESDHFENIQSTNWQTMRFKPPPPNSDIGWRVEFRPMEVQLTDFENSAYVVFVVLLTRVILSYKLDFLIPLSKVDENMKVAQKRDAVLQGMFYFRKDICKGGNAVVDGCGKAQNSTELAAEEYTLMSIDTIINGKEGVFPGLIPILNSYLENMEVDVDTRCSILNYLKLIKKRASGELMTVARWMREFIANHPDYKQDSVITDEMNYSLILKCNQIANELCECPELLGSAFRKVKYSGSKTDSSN
Sequence of Elongation factor 1-gamma (Homo sapiens) (P26641 whole entry): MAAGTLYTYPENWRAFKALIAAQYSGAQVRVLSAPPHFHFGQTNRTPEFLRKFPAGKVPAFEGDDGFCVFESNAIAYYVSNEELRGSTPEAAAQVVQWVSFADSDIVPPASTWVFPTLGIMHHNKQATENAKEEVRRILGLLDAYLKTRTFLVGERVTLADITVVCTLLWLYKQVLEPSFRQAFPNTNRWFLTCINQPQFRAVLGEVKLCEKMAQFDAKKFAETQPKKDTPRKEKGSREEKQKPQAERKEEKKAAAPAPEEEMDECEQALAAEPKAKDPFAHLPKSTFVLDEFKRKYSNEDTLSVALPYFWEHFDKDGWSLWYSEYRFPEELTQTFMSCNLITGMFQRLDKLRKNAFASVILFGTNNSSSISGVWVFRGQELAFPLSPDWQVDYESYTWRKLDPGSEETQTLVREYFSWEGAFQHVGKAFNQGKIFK
Sequence of Ribosomal protein S6 kinase alpha-3 (Homo sapiens) (P51812 whole entry, the tested form may be a part): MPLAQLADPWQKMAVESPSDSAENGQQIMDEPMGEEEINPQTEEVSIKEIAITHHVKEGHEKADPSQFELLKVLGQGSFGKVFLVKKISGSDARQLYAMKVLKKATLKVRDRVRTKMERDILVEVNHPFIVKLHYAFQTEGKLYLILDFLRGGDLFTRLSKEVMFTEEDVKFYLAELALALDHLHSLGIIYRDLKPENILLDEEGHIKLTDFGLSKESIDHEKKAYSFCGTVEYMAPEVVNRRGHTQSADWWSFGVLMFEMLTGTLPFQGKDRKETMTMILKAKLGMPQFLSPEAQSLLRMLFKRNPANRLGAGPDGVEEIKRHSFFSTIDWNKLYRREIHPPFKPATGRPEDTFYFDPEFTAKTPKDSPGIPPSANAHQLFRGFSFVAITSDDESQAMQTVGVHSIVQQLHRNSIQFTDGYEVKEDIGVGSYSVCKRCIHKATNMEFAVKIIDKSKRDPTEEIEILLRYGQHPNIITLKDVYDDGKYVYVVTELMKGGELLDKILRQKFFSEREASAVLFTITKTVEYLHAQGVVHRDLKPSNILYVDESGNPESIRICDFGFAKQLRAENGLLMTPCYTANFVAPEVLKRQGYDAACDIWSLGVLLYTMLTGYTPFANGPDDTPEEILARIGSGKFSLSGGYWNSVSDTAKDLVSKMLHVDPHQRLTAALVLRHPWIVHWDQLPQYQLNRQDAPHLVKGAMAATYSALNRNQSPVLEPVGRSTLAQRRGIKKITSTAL
Sequence of Protein kinase C iota (Homo sapiens) (P41743 whole entry, looked up): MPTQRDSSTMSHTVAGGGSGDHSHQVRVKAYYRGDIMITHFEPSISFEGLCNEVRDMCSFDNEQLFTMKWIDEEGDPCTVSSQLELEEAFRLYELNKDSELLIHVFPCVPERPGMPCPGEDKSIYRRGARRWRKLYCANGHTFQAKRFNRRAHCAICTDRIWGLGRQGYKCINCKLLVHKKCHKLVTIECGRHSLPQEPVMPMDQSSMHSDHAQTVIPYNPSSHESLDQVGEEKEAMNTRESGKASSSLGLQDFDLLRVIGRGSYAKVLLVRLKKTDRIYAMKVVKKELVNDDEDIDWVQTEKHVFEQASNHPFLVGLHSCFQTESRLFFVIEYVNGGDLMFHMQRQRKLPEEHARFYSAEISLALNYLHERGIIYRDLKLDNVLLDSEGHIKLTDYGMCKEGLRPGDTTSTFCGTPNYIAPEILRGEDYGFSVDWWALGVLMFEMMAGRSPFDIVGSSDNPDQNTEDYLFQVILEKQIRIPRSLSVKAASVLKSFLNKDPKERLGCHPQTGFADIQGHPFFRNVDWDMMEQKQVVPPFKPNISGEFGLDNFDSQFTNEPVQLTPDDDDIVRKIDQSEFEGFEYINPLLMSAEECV
Sequence of Serine/threonine-protein kinase RIO3 (Homo sapiens) (O14730 whole entry, the tested form may be a part): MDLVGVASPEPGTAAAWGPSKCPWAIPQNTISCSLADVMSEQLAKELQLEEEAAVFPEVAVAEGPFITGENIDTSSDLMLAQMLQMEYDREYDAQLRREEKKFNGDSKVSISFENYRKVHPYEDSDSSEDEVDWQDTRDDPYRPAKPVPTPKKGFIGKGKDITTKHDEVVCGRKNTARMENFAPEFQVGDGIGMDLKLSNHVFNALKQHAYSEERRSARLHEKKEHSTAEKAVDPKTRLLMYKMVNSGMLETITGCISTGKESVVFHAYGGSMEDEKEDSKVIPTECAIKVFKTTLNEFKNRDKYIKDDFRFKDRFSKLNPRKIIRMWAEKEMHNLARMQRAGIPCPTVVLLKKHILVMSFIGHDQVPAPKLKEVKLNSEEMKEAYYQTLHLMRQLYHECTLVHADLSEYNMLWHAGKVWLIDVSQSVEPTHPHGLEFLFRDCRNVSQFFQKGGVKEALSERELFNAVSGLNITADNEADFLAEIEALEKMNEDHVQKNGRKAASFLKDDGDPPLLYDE
Sequence of Nucleolin (Homo sapiens) (P19338 whole entry): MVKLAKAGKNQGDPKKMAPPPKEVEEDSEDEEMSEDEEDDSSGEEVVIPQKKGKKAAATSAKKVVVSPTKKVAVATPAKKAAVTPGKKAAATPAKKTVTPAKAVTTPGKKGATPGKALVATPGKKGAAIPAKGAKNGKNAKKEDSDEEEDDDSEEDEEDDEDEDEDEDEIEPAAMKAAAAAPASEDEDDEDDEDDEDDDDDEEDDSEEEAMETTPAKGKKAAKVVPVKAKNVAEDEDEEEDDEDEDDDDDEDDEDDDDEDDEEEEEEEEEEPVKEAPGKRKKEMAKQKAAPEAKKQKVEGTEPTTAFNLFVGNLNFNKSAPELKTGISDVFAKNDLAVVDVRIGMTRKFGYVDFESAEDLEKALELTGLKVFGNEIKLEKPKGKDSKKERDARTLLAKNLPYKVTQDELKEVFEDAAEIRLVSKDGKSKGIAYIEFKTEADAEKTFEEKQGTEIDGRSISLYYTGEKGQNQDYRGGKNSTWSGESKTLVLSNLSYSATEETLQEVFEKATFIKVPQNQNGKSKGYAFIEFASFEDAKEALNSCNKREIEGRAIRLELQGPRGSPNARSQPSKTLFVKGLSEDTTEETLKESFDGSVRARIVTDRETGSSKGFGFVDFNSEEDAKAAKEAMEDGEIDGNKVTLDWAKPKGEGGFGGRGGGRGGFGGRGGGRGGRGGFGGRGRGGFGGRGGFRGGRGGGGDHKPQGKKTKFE
Sequence of Lysophosphatidylcholine acyltransferase 1 (Homo sapiens) (Q8NF37 whole entry): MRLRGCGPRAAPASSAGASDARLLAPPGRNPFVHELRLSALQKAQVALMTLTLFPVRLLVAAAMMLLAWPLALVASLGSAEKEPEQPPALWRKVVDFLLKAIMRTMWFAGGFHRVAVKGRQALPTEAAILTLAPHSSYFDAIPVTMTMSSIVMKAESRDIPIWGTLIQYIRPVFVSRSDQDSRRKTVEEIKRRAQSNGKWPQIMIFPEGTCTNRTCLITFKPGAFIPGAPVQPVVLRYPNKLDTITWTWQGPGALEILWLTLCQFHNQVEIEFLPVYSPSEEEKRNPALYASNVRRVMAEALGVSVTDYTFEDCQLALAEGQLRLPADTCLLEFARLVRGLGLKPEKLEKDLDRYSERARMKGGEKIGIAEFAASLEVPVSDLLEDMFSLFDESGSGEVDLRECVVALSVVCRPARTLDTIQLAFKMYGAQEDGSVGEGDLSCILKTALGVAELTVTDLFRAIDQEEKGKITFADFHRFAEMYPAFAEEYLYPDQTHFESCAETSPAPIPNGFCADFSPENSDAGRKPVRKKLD

Structure (SMILES): C=CC(=O)Nc1ccccc1Oc1nc(Nc2cnn(CCOC)c2)ncc1Cl
inhibition [1]: -9.3%

Structure (SMILES): C=CC(=O)Nc1ccccc1Nc1nc(Nc2ccc(N3CCN(C)CC3)cc2)ncc1Cl
inhibition [2]: -5.7%
inhibition [3]: -1.1%

Structure (SMILES): COc1cc(O)c2c(c1)/C=C/C[C@H](O)[C@H](O)C(=O)/C=C\C[C@H](C)OC2=O
Activity [4]: Active
Activity [5]: 74%

Activity [6]: Active
Activity [7]: Active
Activity [8]: Active
Activity [9]: Active
Activity [10]: Active
Activity [11]: Active
Activity [12]: Active
Activity [13]: Active
Activity [14]: Active
Activity [15]: Active
Activity [16]: Active
Activity [17]: Active
Activity [18]: Active
Activity [19]: Active
Activity [20]: Active
Activity [21]: Active
Activity [22]: Active
Structure (SMILES): C=CC(=O)Nc1ccccc1Nc1nc(Nc2ccc(N3CCN(CCOCCOCCOCCNC(=O)CCCC[C@@H]4SC[C@@H]5NC(=O)N[C@@H]54)CC3)cc2)ncc1Cl
